Measured values published in ChEMBL document CHEMBL4138196, “Discovery and structure-activity relationship of novel 4-hydroxy-thiazolidine-2-thione derivatives as tumor cell specific pyruvate kinase M2 activators” (Eur J Med Chem, 2018).

Legend:
HeLa = assay: Antiproliferative activity against human HeLa cells after 48 hrs by MTS assay; format: functional, cell-based
Outline: (§1)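 Cells grown in RPMI 1640 with 9% FBS at 37°C, 5% CO2. 3000-10000 cells/well were left to attach 12 h, then given compound at five concentrations, or DMSO as vehicle control, for 48 h. MTS was added for 3 h at 37°C and absorbance read at 490 nm. IC50 (50% growth inhibition) was taken from triplicate dose-response curves.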

[1] = Antiproliferative activity against HELF after 48 hrs by MTS assay; set-up: species or system Homo sapiens; outline: as §1
HCT-116 = assay: Antiproliferative activity against human HCT116 cells after 48 hrs by MTS assay; format: functional, cell-based; conditions: HCT-116, 48 h; outline: as §1
NCI-H1299 = assay: Antiproliferative activity against human H1299 cells after 48 hrs by MTS assay; format: functional, cell-based; conditions: NCI-H1299, 48 h; outline: as §1
PC-3 = assay: Antiproliferative activity against human PC3 cells after 48 hrs by MTS assay; format: functional, cell-based; conditions: PC-3, 48 h; outline: as §1
Pyruvate kinase PKM = Pyruvate kinase PKM (Homo sapiens, UniProt P14618); assay: Activation of N-terminal His -tagged human PKM2 expressed in Escherichia coli BL21 using PEP as substrate measured at 30 secs intervals for between 3 and 6 mins by fluorescent pyruvate kinase-lactate dehydrogenase coupled assay
Pyruvate kinase PKM, sequence (P14618 whole entry): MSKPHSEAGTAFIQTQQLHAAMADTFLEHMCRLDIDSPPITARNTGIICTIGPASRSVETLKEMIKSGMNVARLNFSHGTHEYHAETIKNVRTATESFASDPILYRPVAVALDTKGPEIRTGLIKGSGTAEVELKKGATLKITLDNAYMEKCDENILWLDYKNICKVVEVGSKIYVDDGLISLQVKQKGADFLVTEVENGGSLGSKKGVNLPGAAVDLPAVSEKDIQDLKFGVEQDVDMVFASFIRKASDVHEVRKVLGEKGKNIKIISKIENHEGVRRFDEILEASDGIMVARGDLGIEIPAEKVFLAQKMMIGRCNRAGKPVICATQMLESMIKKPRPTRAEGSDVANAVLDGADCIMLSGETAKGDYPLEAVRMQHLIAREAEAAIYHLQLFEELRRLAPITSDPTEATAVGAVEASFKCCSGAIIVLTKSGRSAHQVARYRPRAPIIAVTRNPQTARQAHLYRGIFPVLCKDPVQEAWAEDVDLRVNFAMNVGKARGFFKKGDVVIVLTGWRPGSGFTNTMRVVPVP

Compound	IC50 (HeLa) [nM]	IC50 [1] [nM]	IC50 (HCT-116) [nM]	IC50 (NCI-H1299) [nM]	IC50 (PC-3) [nM]	AC50 (Pyruvate kinase PKM) [nM]
COc1ncccc1CN1C(=S)SCC1(O)c1ccc(NS(=O)(=O)c2ccc3c(c2)OCCO3)cc1 (stereo not given)	410	10400	740	830	1130	> 20000
O=S(=O)(Nc1ccc(C2(O)CSC(=S)N2Cc2cccnc2)cc1)c1ccccc1F (stereo not given)	550	–	1180	1450	2680	> 20000
O=S(=O)(Nc1ccc(-c2csc(=S)n2Cc2cccnc2)cc1)c1cccc2cccnc12	> 20000	–	> 20000	> 20000	> 20000	> 20000
Cc1cccc(S(=O)(=O)Nc2ccc(C3(O)CSC(=S)N3Cc3cccnc3)cc2)c1 (stereo not given)	1140	–	1730	1680	1110	6250
Cc1ccccc1S(=O)(=O)Nc1ccc(C2(O)CSC(=S)N2Cc2cccnc2)cc1 (stereo not given)	550	–	2410	1630	1580	1190
N#Cc1ccc(S(=O)(=O)Nc2ccc(C3(O)CSC(=S)N3Cc3cccnc3)cc2)cc1 (stereo not given)	770	–	1800	1470	4110	> 20000
CS(=O)(=O)Nc1ccc(C2(O)CSC(=S)N2Cc2cccnc2)cc1 (stereo not given)	860	–	1560	1250	2200	> 20000
O=S(=O)(Cc1ccccc1)Nc1ccc(C2(O)CSC(=S)N2Cc2cccnc2)cc1 (stereo not given)	1260	–	3320	1550	2440	7240
O=S(=O)(Nc1ccc(C2(O)CSC(=S)N2Cc2ccc3nccn3c2)cc1)c1ccc2c(c1)OCCO2 (stereo not given)	450	4910	770	790	1330	7070
O=S(=O)(Nc1ccc(C2(O)CSC(=S)N2Cc2cccnc2)cc1)c1cccs1 (stereo not given)	420	–	1440	1230	1250	1470
O=S(=O)(Nc1ccc(C2(O)CSC(=S)N2Cc2cccnc2)cc1)c1cccc(F)c1 (stereo not given)	480	–	4110	1140	2190	> 20000
O=S(=O)(Nc1ccc(C2(O)CSC(=S)N2Cc2cccnc2)cc1)c1ccccc1N1CCOCC1 (stereo not given)	1330	–	3450	1240	8620	> 20000
O=S(=O)(Nc1ccc(C2(O)CSC(=S)N2Cc2cccnc2)cc1)c1ccccc1-c1ccccc1 (stereo not given)	1100	–	6110	2700	2810	> 20000
O=S(=O)(Nc1ccc(C2(O)CSC(=S)N2CCc2cccnc2)cc1)c1ccc2c(c1)OCCO2 (stereo not given)	620	–	1040	1280	2160	> 20000
O=S(=O)(Nc1ccc(C2(O)CSC(=S)N2Cc2cnc3ccccc3c2)cc1)c1ccc2c(c1)OCCO2 (stereo not given)	550	–	1280	1810	1280	1750
O=S(=O)(Nc1ccc(C2(O)CSC(=S)N2Cc2cccnc2)cc1)c1cccc2cccnc12 (stereo not given)	840	–	2110	2430	2350	520
O=[N+]([O-])c1ccc(S(=O)(=O)Nc2ccc(C3(O)CSC(=S)N3Cc3cccnc3)cc2)cc1 (stereo not given)	260	–	2720	1220	1310	> 20000

Compound	IC50 (HeLa) [nM]	IC50 [1] [nM]	IC50 (HCT-116) [nM]	IC50 (NCI-H1299) [nM]	IC50 (PC-3) [nM]	AC50 (Pyruvate kinase PKM) [nM]
O=C1CCc2cc(S(=O)(=O)Nc3ccc(C4(O)CSC(=S)N4Cc4cccnc4)cc3)ccc2N1 (stereo not given)	710	–	1640	1650	4290	740
O=S(=O)(Nc1ccc(C2(O)CSC(=S)N2Cc2cnccn2)cc1)c1ccc2c(c1)OCCO2 (stereo not given)	550	–	850	1720	920	2150
Cc1ccc(S(=O)(=O)Nc2ccc(C3(O)CSC(=S)N3Cc3cccnc3)cc2)cc1 (stereo not given)	440	–	2180	1200	940	> 20000
O=c1ccc2cc(S(=O)(=O)Nc3ccc(C4(O)CSC(=S)N4Cc4cccnc4)cc3)ccc2o1 (stereo not given)	690	–	1410	1650	2400	> 20000
CN(c1ccc(C2(O)CSC(=S)N2Cc2cccnc2)cc1)S(=O)(=O)c1cccc2cccnc12 (stereo not given)	930	–	2320	2470	6150	> 20000
CS(=O)(=O)c1cccc(-c2ccc(CN3C(=S)SCC3(O)c3ccc(NS(=O)(=O)c4ccc5c(c4)OCCO5)cc3)cn2)c1 (stereo not given)	510	–	920	1020	1350	17600
CC(=O)O[C@H]1C(=O)[C@@]2(C)[C@H]([C@H](OC(=O)c3ccccc3)[C@]3(O)C[C@H](OC(=O)[C@H](O)[C@@H](NC(=O)c4ccccc4)c4ccccc4)C(C)=C1C3(C)C)[C@]1(OC(C)=O)CO[C@@H]1C[C@@H]2O [PACLITAXEL]	–	–	1370	7830	4570	–
O=[N+]([O-])c1ccccc1S(=O)(=O)Nc1ccc(C2(O)CSC(=S)N2Cc2cccnc2)cc1 (stereo not given)	610	–	2300	1750	3870	> 20000
O=S(=O)(Nc1ccc(C2(O)CSC(=S)N2Cc2cccnc2)cc1)c1cccc2ccccc12 (stereo not given)	630	–	2610	1530	1690	> 20000
COc1ccc(Cl)cc1S(=O)(=O)Nc1ccc(C2(O)CSC(=S)N2Cc2cccnc2)cc1 (stereo not given)	1110	–	3690	1620	4510	> 20000
O=S(=O)(Nc1ccc(C2(O)CSC(=S)N2Cc2cccnc2)cc1)c1ccc(F)cc1 (stereo not given)	570	–	3500	1310	1400	> 20000
O=S(=O)(Nc1ccc(C2(O)CSC(=S)N2Cc2cccnc2)cc1)c1c[nH]c2ncccc12 (stereo not given)	760	–	1550	2000	1260	1410
O=C1COc2ccc(S(=O)(=O)Nc3ccc(C4(O)CSC(=S)N4Cc4cccnc4)cc3)cc2N1 (stereo not given)	780	–	1840	2120	1950	> 20000
O=S(=O)(Nc1ccc(C2(O)CSC(=S)N2Cc2cccnc2)cc1)c1ccccc1 (stereo not given)	450	–	1700	1440	990	2960
O=[N+]([O-])c1cccc(-c2ccccc2S(=O)(=O)Nc2ccc(C3(O)CSC(=S)N3Cc3cccnc3)cc2)c1 (stereo not given)	1400	–	3890	2960	3260	> 20000
Cc1cc(C)c(S(=O)(=O)Nc2ccc(C3(O)CSC(=S)N3Cc3cccnc3)cc2)c(C)c1 (stereo not given)	940	–	1650	1750	1330	> 20000
